Source: ChEMBL document CHEMBL2424603, “Design, synthesis, and biological and crystallographic evaluation of novel inhibitors of Plasmodium falciparum enoyl-ACP-reductase (PfFabI)” (J Med Chem, 2013)

Legend:
Plasmodium falciparum [1] = test: Antiplasmodial activity against chloroquine/pyrimethamine-resistant Plasmodium falciparum K1 assessed as growth inhibition after […] by [3H]-hypoxanthine incorporation assay; type: functional, organism-based
Procedure, shortened: (§1)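 Tested against the chloroquine- and pyrimethamine-resistant K1 strain, with chloroquine as the standard drug. Growth was read by [3H]hypoxanthine incorporation. IC50 was taken from graphically plotted dose–response curves and averaged over at least two independent assays run in duplicate.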

L6 = test: Cytotoxicity against rat L6 cells assessed as growth inhibition after 72 hrs by fluorometric analysis; type: cell-based; conditions: L6, 72 h
Procedure, shortened: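 Mammalian L6 cell growth inhibition; IC50 taken as the average of at least two independent assays, each run in duplicate.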

[2] = Inhibition of recombinant Plasmodium falciparum FabI using crotonoyl-CoA as substrate assessed as consumption of NADH after 10 mins
Procedure, shortened: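 Recombinant PfFabI inhibition was followed spectrophotometrically. IC50 is the concentration giving 50% inhibition, reported as the mean of three independent experiments.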

[3] = biological target: T1, 3-oxoacyl-(Acyl-carrier protein) reductase (Plasmodium falciparum (isolate 3D7), UniProt Q8I2S7); test: Inhibition of recombinant Plasmodium falciparum 3D7 FabG using acetoacetyl-CoA as substrate after 10 mins in presence of NADPH
T1 sequence (Q8I2S7 whole entry): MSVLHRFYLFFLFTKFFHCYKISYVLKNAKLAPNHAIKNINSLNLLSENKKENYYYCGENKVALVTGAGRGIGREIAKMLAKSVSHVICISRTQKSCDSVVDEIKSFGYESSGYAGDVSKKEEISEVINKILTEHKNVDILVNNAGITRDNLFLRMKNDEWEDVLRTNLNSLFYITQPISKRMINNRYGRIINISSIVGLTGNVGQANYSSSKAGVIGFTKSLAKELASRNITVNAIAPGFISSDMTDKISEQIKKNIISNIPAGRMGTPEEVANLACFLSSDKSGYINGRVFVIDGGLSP

Fatty acid synthase = biological target: T2, Fatty acid synthase (Plasmodium falciparum, UniProt Q965D7); test: Inhibition of recombinant Plasmodium falciparum FabZ using crotonoyl-CoA as substrate after 10 mins
T2 sequence (Q965D7 whole entry): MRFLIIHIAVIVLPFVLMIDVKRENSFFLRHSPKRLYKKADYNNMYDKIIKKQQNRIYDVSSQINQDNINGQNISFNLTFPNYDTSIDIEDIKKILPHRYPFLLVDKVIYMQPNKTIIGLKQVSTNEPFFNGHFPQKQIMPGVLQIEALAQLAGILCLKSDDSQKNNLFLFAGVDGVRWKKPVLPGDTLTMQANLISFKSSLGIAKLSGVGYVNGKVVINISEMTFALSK
Procedure, shortened: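 Recombinant enzymes PfFabG and PfFabZ were used. IC50 is the concentration giving 50% inhibition, reported as the mean of three independent experiments.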

[4] = Selectivity index, ratio of IC50 for rat L6 cells to IC50 for chloroquine/pyrimethamine-resistant Plasmodium falciparum K1; type: toxicity, cell-based; conditions: rat L6 cells (cytotoxicity) versus Plasmodium falciparum K1, read-out: Ratio IC50
Procedure, shortened: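 Ratio of the rat L6 cell growth-inhibition IC50 to the P. falciparum K1 IC50, calculated per WHO/TDR guidelines. Each cell IC50 is the average of at least two independent assays run in duplicate.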

Plasmodium falciparum [5] = test: Antiplasmodial activity against asexual blood stage form of Plasmodium falciparum assessed as growth inhibition after 72 hrs by [3H]-hypoxanthine incorporation assay; type: functional, organism-based; procedure, shortened: as §1
[6] = Inhibition of Plasmodium falciparum FabI using crotonoyl-CoA as substrate by UV-Vis spectrophotometric analysis in presence of NADH
Procedure, shortened: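 Recombinant PfFabI enzyme, spectrophotometric read-out; IC50 (concentration giving 50% inhibition) reported as the mean of three independent experiments.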

Row | SMILES | IC50 (Plasmodium falciparum [1]) | IC50 (L6) | IC50 [2] | IC50 [3] | IC50 (Fatty acid synthase) | selectivity ratio [4] | IC50 (Plasmodium falciparum [5]) | IC50 [6]
1 | O=c1oc2cc(O)ccc2cc1Oc1ccc(Cl)cc1O | > 15 µM | 144 µM | 6 µM | 99 µM | 16.3 µM |  |  | 
2 | Cc1cc(=O)oc2cc(Oc3ccc(Cl)cc3O)ccc12 | 9.5 µM | 85.9 µM | 0.25 µM | > 100 µM | > 100 µM | 9 |  | 
3 | Oc1cc(Cl)ccc1Oc1ccc(Cl)cc1Cl [TRICLOSAN] | 1.51 µM |  | 0.05 µM |  |  |  | 1 µM | 0.05 µM
4 | Cc1c(Oc2ccc(Cl)cc2O)c(=O)oc2cc(O)ccc12 | > 15 µM | 96.3 µM | 15 µM | > 100 µM | 28 µM |  |  | 
5 | O=c1oc2cc(O)ccc2cc1-c1ccc(Oc2ccc(Cl)cc2O)cc1 | 8 µM | 41 µM | 0.45 µM | > 100 µM | 10 µM | 5.1 |  | 
6 | O=c1oc2cc(O)cc(O)c2cc1Oc1ccc(Cl)cc1O | > 15 µM | 128 µM | 44 µM | > 100 µM | 90 µM |  |  | 
7 | CCc1cc(=O)oc2cc(Oc3ccc(Cl)cc3O)ccc12 | 5.7 µM | 84.8 µM | 0.27 µM | > 100 µM | > 100 µM | 14.9 |  | 
8 | O=c1oc2ccc(O)cc2cc1Oc1ccc(Cl)cc1O | > 15 µM | 134 µM | 14 µM | > 100 µM | > 100 µM |  |  | 
9 | O=c1ccc2ccc(Oc3ccc(Cl)cc3O)cc2o1 | 9.3 µM | 188 µM | 2.7 µM |  |  | 20.1 |  | 
10 | O=C(O[C@@H]1Cc2c(O)cc(O)cc2O[C@@H]1c1cc(O)c(O)c(O)c1)c1cc(O)c(O)c(O)c1 [EPIGALOCATECHIN GALLATE] |  |  |  |  | 0.03 µM |  |  | 
11 | O=c1ccc2cc(Oc3ccc(Cl)cc3O)ccc2o1 | 10.7 µM | 96.2 µM | 0.63 µM |  |  | 9 |  | 
12 | COc1cc([C@@H]2c3cc4c(cc3[C@H](O)[C@H]3COC(=O)[C@H]23)OCO4)cc(OC)c1OC [PODOFILOX] |  | 0.006 µM |  |  |  |  |  | 
13 | Cc1c(Oc2ccc(Cl)cc2O)c(=O)oc2ccccc12 | > 15 µM | 51.5 µM | 12 µM | > 100 µM | 13 µM |  |  | 
14 | CCc1cc(=O)oc2ccc(Oc3ccc(Cl)cc3O)cc12 | 5.6 µM | 142 µM | 11 µM |  |  | 25.6 |  | 
15 | Cc1cc(=O)oc2ccc(Oc3ccc(Cl)cc3O)cc12 | 15.6 µM | 35.5 µM | 14.2 µM |  |  | 2.2 |  | 
16 | O=c1oc2ccccc2cc1Oc1ccc(Cl)cc1O | 15 µM | 108 µM | 5.5 µM | > 100 µM | > 100 µM | 7.2 |  | 
